12 molecules from ChEMBL document CHEMBL1155808, “Antitumor activity of bis-indole derivatives” (J Med Chem, 2008) can be followed below.

Where a name gives a salt, the structure may show the parent alone. Calls of active or inactive are those of the source. The calls are words filed in the database; no cut-off is given here.

Assay [1] in a line: Cytotoxicity against human renal cancer cells. It counts as functional. The following applies: Cancer cell lines; for CC50: read-out: pLC50 (the source's name) (converted); for TGI: read-out: pTGI (converted). In outline: (§1)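 NCI 60-cell-line human tumour screen, with subpanels for leukemia, melanoma, lung, colon, kidney, ovary, breast, prostate and CNS. Compounds were dissolved in DMSO and tested at five ten-fold dilutions, highest 10^-4 M (10^-3 M for some). Endpoints were GI50, TGI and LC50, reported as negative log molar. Some compounds were assayed once, others two or three times.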

Assay [2] in a line: Cytotoxicity against human Non-small cell lung carcinoma cells. The assay is classed as functional. The following applies: for CC50: read-out: pLC50 (the source's name) (converted); for TGI: read-out: pTGI (converted). In outline:
as §1

Assay [3] is described as follows: Cytotoxicity against human melanoma cells. The note with it: Melanoma cell; for CC50: read-out: pLC50 (the source's name) (converted); for TGI: read-out: pTGI (converted). The assay is classed as functional.
Assay [4] is described as follows: Cytotoxicity against human colon cancer cells. It counts as functional. The note with it: Cancer cell lines; for CC50: read-out: pLC50 (the source's name) (converted); for TGI: read-out: pTGI (converted). The essentials:
as §1

Assay [5] can be described thus: Cytotoxicity against human breast cancer cells. The assay is classed as functional. The note with it: Cancer cell lines; for CC50: read-out: pLC50 (the source's name) (converted); for TGI: read-out: pTGI (converted). In outline: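 MTT cytotoxicity assay in breast cancer cell lines; proliferation expressed as percent growth inhibition relative to vehicle-treated control cells; IC50 reported.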

Assay [6] is described as follows: Cytotoxicity against human central nervous system cancer cells. The assay is classed as functional. The following applies: Cancer cell lines; for CC50: read-out: pLC50 (the source's name) (converted); for TGI: read-out: pTGI (converted). The essentials: as §1
Assay [7] can be described thus: Cytotoxicity against human prostate cancer cells. The assay is classed as functional. The following applies: Cancer cell lines; for CC50: read-out: pLC50 (the source's name) (converted); for TGI: read-out: pTGI (converted). In outline: as §1
Assay [8] can be described thus: Cytotoxicity against human ovarian cancer cells. It counts as functional. The following applies: Cancer cell lines; for CC50: read-out: pLC50 (the source's name) (converted); for TGI: read-out: pTGI (converted).
Assay [9] in a line: Cytotoxicity against human leukemia cells. The note with it: Leukemia cell; for CC50: read-out: pLC50 (the source's name) (converted); for TGI: read-out: pTGI (converted). The assay is classed as functional. The essentials: as §1
The subject of assay [10] is HEL. The assay can be described thus: Antiproliferative activity against human HEL cells after 48 hrs by MTT assay. The assay is classed as functional, cell-based. (Tetrazolium assays rely on reduction of a dye to a coloured formazan, in cell work by metabolically active cells.)
A short description of assay [11]: Inhibition of plasma membrane electron transport pathway in mitochondrial gene-knockout human HL60p'0 cells by WST1 reduction assay. In outline:
(§2)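 Cells at 10^5 per well in 0.1 ml pretreated 30 min with compound in DMSO (<0.1% final), then WST-1/mPMS added (final 500 µM and 20 µM); WST-1 reduction followed in real time at 450 nm; averages ± S.E.M. of four independent experiments.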

Assay [12] deals with Mo7e. The assay can be described thus: Antiproliferative activity against human Mo7e cells after 48 hrs by MTT assay. The assay is classed as functional, cell-based.
The subject of assay [13] is B1647. The experiment in a line: Antiproliferative activity against human B1647 cells after 48 hrs by MTT assay. It counts as functional, cell-based.
Assay [14] can be described thus: Inhibition of plasma membrane electron transport pathway in human HL60 cells by WST1 reduction assay. The following applies: HL-60. It counts as cell-based. The essentials:
as §2

For the molecule `CC[C@]1(O)C[C@H]2CN(CCc3c([nH]c4ccccc34)[C@@](C(=O)OC)(c3cc4c(cc3OC)N(C=O)[C@H]3[C@@](O)(C(=O)OC)[C@H](OC(C)=O)[C@]5(CC)C=CCN6CC[C@]43[C@@H]65)C2)C1` [VINCRISTINE SULFATE], the GI50 in assay [1] is 0.316 µM; in assay [2], 0.251 µM; in assay [3], 0.158 µM; in assay [4], 0.1 µM; in assay [5] it was 0.316 µM; in assay [6], 0.126 µM. The values for the GI50 in assay [7], in assay [8] and in assay [9] were 0.126 µM, 0.316 µM and 0.1 µM, respectively. The CC50 was 251 µM in assay [1]; 79.4 µM in assay [4]; 316 µM in [5]; 200 µM in [6]; 316 µM in [7]; 316 µM in assay [8]. Also, the CC50 in [9] was 631 µM.

Turning to `COc1ccc2c(c1)/C(=C\c1cccc(/C=C3/C(=O)N(C)c4ccc(OC)cc43)n1)C(=O)N2C`, the GI50 is 1.51 µM in [1]; 2.45 µM in assay [2]; 1.05 µM in assay [3]; 1.45 µM in [4]; 1.62 µM in [5]; 3.24 µM in assay [6]. Besides, the results for the GI50 in assay [7], in [8] and in [9] were 2.09 µM, 2.57 µM and 38 µM, respectively. The CC50 in [1] is 20.9 µM; in assay [2], 74.1 µM; in assay [3], 8.91 µM; in assay [4], 11.7 µM; in [5], 63.1 µM. For the same molecule, the TGI was 5.25 µM in assay [1]; 19.1 µM in assay [2]; 3.8 µM in assay [3]; 3.39 µM in [4]; 14.8 µM in [6].

For the molecule `O=C1Nc2ccc(F)cc2/C1=C\c1cccc(/C=C2/C(=O)Nc3ccc(F)cc32)n1`, the GI50 in assay [1] is 4.17 µM; in assay [2], 7.24 µM; in assay [3], 2.04 µM; in assay [4] it was 2.14 µM; in [5], 2.95 µM; in assay [6], 3.8 µM. In addition, the figures for the 50% growth inhibitory concentration (GI50) in assay [7], in [8] and in assay [9] were 3.47 µM, 4.17 µM and 1.17 µM, respectively. In addition, the CC50 is 51.3 µM in assay [1]; 79.4 µM in assay [2]; 36.3 µM in assay [3]; 39.8 µM in assay [4]; 50.1 µM in assay [5]; 53.7 µM in [6]. Also, the CC50 in [7] is 74.1 µM; in assay [8], 81.3 µM. Further, the TGI in [1] is 12.9 µM; in assay [2] it was 26.3 µM; in assay [3] it was 4.9 µM; in assay [4], 5.37 µM; in assay [5], 14.5 µM; in [6] it was 11.5 µM. Also, the TGI was 12.3 µM in assay [7] and 7.76 µM in assay [9]. Besides, the outcome in assay [10], in [12] and in assay [13] was Active. Moreover, the IC50 in assay [11] and in [14] was above 117 µM throughout.

Turning to `O=C1Nc2ccc(Br)cc2/C1=C\c1cccc(/C=C2/C(=O)Nc3ccc(Br)cc32)n1`, the concentration for 50% growth inhibition (GI50) in assay [1] was 7.94 µM; in assay [2], 11 µM; in assay [3], 10 µM; in assay [4], 10.5 µM; in assay [5], 6.17 µM; in assay [6] it was 3.72 µM. The GI50 in [7] is 6.46 µM; in assay [8], 9.77 µM. Moreover, the CC50 in [1] is 51.3 µM; in assay [2], 63.1 µM; in assay [3] it was 52.5 µM; in assay [4], 52.5 µM; in assay [5], 53.7 µM; in [6], 40.7 µM. The CC50 in assay [7] was 55 µM; in assay [8], 58.9 µM. The TGI in assay [1] is 21.9 µM; in assay [2] it was 28.2 µM; in assay [3], 23.4 µM; in assay [4], 24.5 µM; in assay [5] it was 18.2 µM; in [6], 14.1 µM. The TGI in [7] is 20.9 µM; in assay [8], 25.7 µM.

Take `O=C1Nc2ccccc2/C1=C\c1cccc(/C=C2/C(=O)Nc3ccccc32)n1`: the CC50 in assay [1] was 5.37 µM; in [2], 22.4 µM; in assay [3], 4.68 µM; in [4], 6.46 µM; in [5], 57.5 µM; in [6], 7.08 µM. In addition, the results for the CC50 in assay [7] and in [8] were 24.5 µM and 6.61 µM, respectively. For the same molecule, the TGI in assay [1] was 1.62 µM; in assay [2], 3.16 µM; in assay [3] it was 0.933 µM; in assay [4], 0.776 µM; in assay [6] it was 1.82 µM; in assay [7], 2.69 µM. Further, the TGI in [8] was 1.78 µM; in assay [9], 1.95 µM. Besides, the GI50 in assay [2] is 0.813 µM; in [3] it was 0.302 µM; in assay [4] it was 0.282 µM; in assay [5], 0.49 µM; in assay [6] it was 0.575 µM; in assay [7], 0.631 µM. The concentration for 50% growth inhibition (GI50) is 0.589 µM in assay [8] and 0.234 µM in [9].

As to `COc1cc2c(cc1C)NC(=O)/C2=C/c1cccc(/C=C2/C(=O)Nc3cc(C)c(OC)cc32)n1`, the GI50 was 52.5 µM in assay [1]; 83.2 µM in assay [2]; 79.4 µM in assay [3]; 49 µM in [4]; 74.1 µM in assay [5]; 89.1 µM in assay [6]. Further, the GI50 in assay [7] is 33.9 µM; in assay [8], 89.1 µM; in [9], 4.37 µM. Further, the outcome in assay [10], in assay [12] and in assay [13] was Active. Moreover, the 50% inhibitory concentration (IC50) in assay [11] and in [14] was above 117 µM throughout. Moreover, the TGI is 93.3 µM in assay [5] and 60.3 µM in assay [9]. Moreover, the CC50 in assay [9] is 91.2 µM.

For `O=C1Nc2cc(Cl)ccc2/C1=C\c1cccc(/C=C2/C(=O)Nc3cc(Cl)ccc32)n1`, the 50% growth inhibitory concentration (GI50) was 1.07 µM in assay [1]; 3.72 µM in [2]; 1.78 µM in assay [3]; 1.74 µM in assay [4]; 2.29 µM in assay [5]; 2.24 µM in assay [6]. Besides, the GI50 in assay [7] was 3.39 µM; in assay [8] it was 3.02 µM; in assay [9] it was 1.45 µM. Also, the CC50 in assay [1] was 20 µM; in assay [2], 57.5 µM; in [3], 21.4 µM; in [4], 25.1 µM; in assay [5], 52.5 µM; in [6], 36.3 µM. In addition, the CC50 in assay [7] is 70.8 µM; in assay [8] it was 63.1 µM; in assay [9] it was 95.5 µM. For the same molecule, the TGI in assay [1] is 3.31 µM; in [2], 14.8 µM; in assay [3] it was 6.17 µM; in assay [4] it was 4.9 µM; in assay [5], 13.5 µM; in assay [6], 7.76 µM. The TGI in assay [7] was 40.7 µM; in [8], 19.5 µM; in assay [9], 8.13 µM. Moreover, the outcome in assay [10], in assay [12] and in [13] was Active. For the same molecule, the IC50 in [11] and in assay [14] was above 117 µM throughout.

Regarding `O=C(O)CCC(=O)c1ccc2c(c1)/C(=C\c1cccc(/C=C3/C(=O)Nc4ccc(C(=O)CCC(=O)O)cc43)n1)C(=O)N2`, the GI50 in assay [6] is 30.2 µM; in [9], 15.5 µM. The TGI in assay [6] was 61.7 µM.

With `Cc1cc2c(cc1O)/C(=C\c1cccc(/C=C3/C(=O)Nc4cc(C)c(O)cc43)n1)C(=O)N2`, the GI50 in [1] is 67.6 µM; in [2] it was 85.1 µM; in [3] it was 87.1 µM; in assay [4], 72.4 µM; in [5], 70.8 µM; in [7], 66.1 µM. The concentration for 50% growth inhibition (GI50) in assay [8] is 75.9 µM; in assay [9] it was 27.5 µM. Further, the outcome in [10], in assay [12] and in assay [13] was Active. In addition, the half-maximal inhibitory concentration (IC50) in assay [11] and in assay [14] was above 117 µM throughout. For the same molecule, the TGI in assay [5] was 87.1 µM.

Take `O=C1Nc2ccccc2/C1=c1/[nH]c(=O)/c(=C2/C(=O)Nc3ccccc32)[nH]c1=O`: the GI50 in [1] is 83.2 µM; in assay [2] it was 85.1 µM; in assay [5] it was 85.1 µM; in assay [6], 74.1 µM; in assay [8], 97.7 µM.

As for `O=C1Nc2ccc(S(=O)(=O)O)cc2/C1=C\c1cccc(/C=C2/C(=O)Nc3ccc(S(=O)(=O)O)cc32)n1`, the results for the GI50 in assay [1], in [3] and in assay [9] were 85.1 µM, 95.5 µM and 93.3 µM, respectively.

Regarding `COc1ccc2[nH]cc(/C=c3\[nH]c(=O)/c(=C/c4c[nH]c5ccc(OC)cc45)[nH]c3=O)c2c1`, the GI50 in [3] is 72.4 µM; in assay [5], 79.4 µM; in assay [8], 89.1 µM.

By GI50 is commonly meant the concentration at which growth is held to half of that of the control. High values mean lower sensitivity of the cells, low ones greater sensitivity of the cells. What is called IC50 is the concentration that gives 50% inhibition. High values mean weaker potency, low ones greater potency.
